Screens as filed in PubChem BioAssay.
The list is not random: actives were taken first. Their share in the collection is about 1.8%.
CHRM5 antagonist = CHRM5 antagonism in calcium assay. 0.59% of 360,000 active. P08912. inhibition, % at 3 µM. CHO-hM5 cells, Fluo-8 calcium fluorescence, ACh EC80. AID 624040;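 active = inhibition above a per-plate cutoff, the mean of that plate's test compounds plus 3 SD, cut at about 27% in these data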;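 note: 0% = acetylcholine EC80 with DMSO and 100% = DMSO without agonist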
Target sequence (P08912 whole entry, looked up): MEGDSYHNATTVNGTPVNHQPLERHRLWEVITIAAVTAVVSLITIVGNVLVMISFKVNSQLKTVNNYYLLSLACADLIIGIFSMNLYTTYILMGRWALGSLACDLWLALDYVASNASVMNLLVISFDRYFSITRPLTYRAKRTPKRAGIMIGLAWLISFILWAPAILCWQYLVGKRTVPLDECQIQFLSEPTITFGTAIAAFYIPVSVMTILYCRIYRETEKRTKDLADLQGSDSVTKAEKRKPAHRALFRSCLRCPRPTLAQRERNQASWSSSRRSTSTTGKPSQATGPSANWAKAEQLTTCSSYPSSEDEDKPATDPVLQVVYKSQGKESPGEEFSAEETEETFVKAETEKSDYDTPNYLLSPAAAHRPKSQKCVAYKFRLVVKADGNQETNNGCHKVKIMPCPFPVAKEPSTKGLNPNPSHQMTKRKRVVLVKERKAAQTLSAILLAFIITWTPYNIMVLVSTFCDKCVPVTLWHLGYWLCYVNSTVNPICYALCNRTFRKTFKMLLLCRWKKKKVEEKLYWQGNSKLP
CHRM5 PAM = potentiates acetylcholine response at human M5 receptor. P08912. CHO-K1 hM5, Fluo-8 calcium, ACh EC20 PAM; 0% = ACh EC20, 100% = ACh EC100. activation, % at 3 µM. 0.3% of 360,000 active. AID 624038;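 active = activation above the run cutoff, the mean activation of all test compounds plus 3 SD, cut at about 18% in these data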
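Probe or stimulus: acetylcholine, EC20 level; Assay system: human M5 receptor in CHO-K1 cells; Schedule: compound preincubation 140 s before EC20 acetylcholine addition; Technique: intracellular calcium via Fluo-8 fluorescence; Dosing: single-point, 3 µM nominal; Read-out basis: percent activation from peak-over-basal fluorescence ratio, scaled EC20-to-EC100 acetylcholine; Repeats: one well per compound, no replicates.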
CHRM5 agonist = agonists of human muscarinic M5 receptor (CHRM5); P08912; CHO-K1 hM5 cells, Fluo-8 calcium fluorescence; 0% DMSO wells, 100% maximal acetylcholine response; activation, % at 3 µM; AID 624037; 0.19% of 360,000 active;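 active = activation above the run's mean over test compounds plus 3 SD, cut at about 23% in these data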;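 note: signal is peak over basal fluorescence ratio across the kinetic read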
M4 ag = CHRM4 agonism in calcium assay; P08173; CHO-K1 hM4/Gqi5, Fluo-8 calcium fluorescence; vehicle 0%, full acetylcholine response 100%; activation, % at 3 µM; 0.14% of 360,000 active; AID 624127;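 active = activation above the run mean over all test wells plus 3 SD, cut at about 32% in these data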;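 note: peak over basal fluorescence ratio per well then scaled between controls; 0% = DMSO wells and 100% = acetylcholine at EC100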
M4 antag = antagonists of human muscarinic M4 receptor (CHRM4) | P08173 | CHO-hM4 cells, ACh EC80, Fluo-8 calcium fluorescence | inhibition, % at 3 µM | 0.73% of 360,000 active;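 active = inhibition above its plate's cutoff, the mean inhibition of sample wells plus 3 SD, cut at about 27% in these data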;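 note: 0% = acetylcholine EC80 with DMSO and 100% = DMSO without agonist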
M4 PAM = potentiates acetylcholine response at human M4 receptor; 0.4% of 360,000 active; CHO-K1 hM4/Gqi5, Fluo-8 calcium fluorescence, ACh EC20; 0% = ACh EC20, 100% = maximal ACh; P08173; AID 624126; activation, % at 3 µM;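 active = activation above its plate's cutoff, the mean activation of sample wells plus 3 SD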
* = called active by the depositor; ! = a repeat was not active.

SMILES	CHRM5 antagonist	CHRM5 PAM	CHRM5 agonist	M4 ag	M4 antag	M4 PAM
CCOC(=O)C(NC(=O)c1ccccc1)(OCC1(CC)COC1)C(F)(F)F (stereo not given)	-1.1	-1.2	-1.9	0.2	-3.5	-5.1
Cc1c(C(=O)Nc2ccc3c(c2)OCCO3)oc2ccc(Br)cc12	2.1	4.2	-3.3	0.6	-9.7	23.2*
O=C(Nc1cccc(OC(F)(F)F)c1)C1Cc2c(-c3cccc(F)c3)ccnc2O1 (stereo not given)	-2.9	-2.2	0.4	1.8	-8.6	-2.6
Cc1ccc(NC(=O)CSC(C)C(=O)OCc2cc(=O)oc3cc(O)ccc23)cc1 (stereo not given)	5.6	-4.8	2.7	12.7	-2.4	-8.3
CCCCn1nnnc1C1(C)CCC(=O)N1Cc1ccco1 (stereo not given)	-0.5	6.2	-0.1	0.8	-4.6	5.5
CN1CCCN=C1COC(=O)C(O)(c1ccccc1)C1CCCCC1 (stereo not given)	98.7*	-18.5	-1.6	0.8	99.2*	-18.2
O=C(Oc1cccc(C(=S)N2CCOCC2)c1)c1ccc([N+](=O)[O-])cc1	12.8	-2.3	-0.3	2.6	-3.7	0.6
CCOC(=O)c1cc(C#N)c(N2CCN(c3ccc(OC)cc3)CC2)[nH]c1=O	6.0	25.9*	10.8	2.6	-5.0	15.7
CCOC(=O)CCc1c(C)n(CC)c2cc(-c3ccccc3OC)nn2c1=O	-0.5	13.1	-9.2	-1.3	-9.3	19.4*
Cc1cc(C)cc(NC(=S)N2C3CCCC2CC(NC(=O)C2CC2)C3)c1 (stereo not given)	5.8	-1.0	-6.6	-0.6	-0.1	-9.4
COc1ccc(C(=O)N2CCN(c3nc(C4CC4)nc4sc(C)c(C)c34)CC2)cc1	1.3	-1.0	-4.4	0.4	-2.2	20.3*
CN(C)c1ccc(-c2ccnc3c2CC(C)(C(=O)Nc2cccc(C(F)(F)F)c2)O3)cc1 (stereo not given)	-2.7	-3.8	0.9	1.6	-10.1	1.5
Nc1nc(NCCOCCO)nc(NC2CCCCC2)c1[N+](=O)[O-]	27.6*	-4.3	5.5	1.7	3.4	3.4
Cc1ccsc1C(=O)N1CCCC(C)(C(=O)NS(=O)(=O)C2CC2)C1 (stereo not given)	4.9	0.2	0.3	0.6	0.9	1.9
CCOC(=O)C(C(=O)OCC)c1cc(Br)c2noc3c2c1C(=O)c1ccccc1-3	33.5*	2.9	6.2	8.1	54.4*	-5.8
Cc1ccc(CN2CCC(CNC(=O)C3CCCN(c4ncnc5c4nc4n5CCCCC4)C3)CC2)cc1 (stereo not given)	1.5	-1.9	-11.5	0.9	38.4*	-26.0
CC(=O)Nc1ccc2c(c1)Cc1cc(N3C(=O)C=CC3=O)ccc1-2	15.7	-15.6	-8.2	5.0	33.5*	-7.1
COc1ccc(Nc2nc(-c3cccs3)nc3ccccc23)cc1S(=O)(=O)N1CCOCC1	10.5	-24.1	-4.5	17.1	28.7*	-30.1
S=C(NCCc1ccccc1)N1CCCC1	2.7	7.8	-5.0	0.8	-0.9	-10.8
COc1ccc(NC(=O)CSc2nnnn2C)c([N+](=O)[O-])c1	31.8*	-7.8	-3.1	1.2	8.7	8.7
N#CC1(CCCN2CCCCC2)c2ccccc2CCc2ccccc21	26.9	-36.0	-17.4	8.7	26.4*	-68.2
Cn1c(=O)oc2cc(S(=O)(=O)CCC(=O)N3CCN(c4ccccc4F)CC3)ccc21	10.9	37.5*	10.6	3.4	-16.3	7.9
COC(=O)C(NC(=O)c1ccccc1Cl)(Nc1ncc(S(=O)(=O)c2ccc([N+](=O)[O-])cc2)s1)C(F)(F)F (stereo not given)	6.9	-9.7	32.8*	13.4	-5.8	-8.1
O=C(O)CCC(=O)NNC(=O)COc1cccc(Cl)c1	12.8	21.0*	0.3	0.5	4.9	6.0
CCN(CC)CCN1C(=O)C(=O)/C(=C(/O)c2c(C)[nH]c(C(=O)OC)c2C)C1c1ccc(OC)cc1 (stereo not given)	2.6	-2.2	-1.2	0.2	2.6	1.5
CN(C)N(Cc1ccccc1)C(=O)C(O)(c1ccccc1)c1ccccc1	-1.6	-11.6	-23.2	9.7	-5.0	-11.5
Cc1cc(Br)cn2c(Cc3ccccc3)c(-c3ccc(F)cc3)nc12	-0.3	-4.3	-3.1	-1.2	-5.0	-0.6
CN1CCN(CC#CCC(O)(c2ccccc2)C2CCCC2)CC1 (stereo not given)	5.8	-10.6	-7.7	1.1	2.9	-13.1
CC(=O)NC(CCc1ccc(Cl)c(Cl)c1)c1cccc(O)c(=O)c1 (stereo not given)	1.7	-0.5	-0.3	0.5	-18.4	10.0
